These results are taken from ChEMBL document CHEMBL1138881, “Application of phosphoramidate ProTide technology significantly improves antiviral potency of carbocyclic adenosine derivatives” (J Med Chem, 2006).

Structures are written as SMILES. pEC50: −log10 of the molar value.

Series [1] concerns HepG2. Description: Cytotoxicity against HepG2 2.2.15 cells. Format: functional. The following applies: Homo sapiens. In a few lines:
(§1)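 HepG2 2.2.15 cells, which produce HBV constitutively, were seeded at 5 × 10³ per well. Drug-containing medium was replaced every other day for 9 days. Virions in the supernatant were captured on anti-HBsAg plates, and their DNA was quantified by PCR against an HBV standard curve and normalized to untreated cells. For cell growth, monolayers were ethanol-fixed and stained with bisbenzimide H33342, and fluorescence was compared with untreated cells. SI = CC₅₀/EC₅₀.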

In series [2] the test system is Human immunodeficiency virus 1. Description: Antiviral activity against HIV1 3B in MT4 cells. It counts as functional, organism-based. The following applies: Human immunodeficiency virus 1, 3B. In a few lines: (§2)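 MT-4 cells at 4.5 × 10⁵ cells/mL were infected with 100 CCID₅₀/mL of HIV-1 or HIV-2. Viable cells were then counted after trypan blue staining, and EC₅₀ was derived from these viable-cell counts.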

Series [3] has as its system Human immunodeficiency virus 2. The series can be described thus: Antiviral activity against HIV2 ROD in CEM cells. It counts as functional, organism-based. To be noted: Human immunodeficiency virus 2, ROD, CCRF-CEM. In a few lines:
(§3)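 CEM cells at 4.5 × 10⁵ cells/mL were infected with 100 CCID₅₀/mL of HIV-1 or HIV-2. Giant-cell formation was scored microscopically. EC₅₀ was the concentration preventing syncytium formation by 50%.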

In a further series the test system is CEM cells (Homo sapiens). Description: Cytotoxicity against CEM cells.
For series [4], the system named is Human immunodeficiency virus 2. The series can be described thus: Antiviral activity against HIV2 ROD in MT4 cells. Format: functional, organism-based. To be noted: Human immunodeficiency virus 2, ROD. In a few lines:
as §2

Series [5] relates to Human immunodeficiency virus 1. Description: Antiviral activity against HIV1 3B in CEM cells. It counts as functional, organism-based. The following applies: Human immunodeficiency virus 1, 3B, CCRF-CEM. In a few lines:
as §3

Series [6] deals with Cynomolgus monkey. Description: Metabolic stability in cynomolgus monkey liver S9 fraction. Format: ADME, Macaca fascicularis. In a few lines:
(§4)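 Pooled cynomolgus S9 (liver or intestinal segments), test compound 10 µM final, 37 °C, DMSO <1% final; reaction started with NADPH 2.5 mM final. Aliquots taken at 0 (preincubation), 10, 20, 30 and 60 min, quenched with cold acetonitrile, centrifuged; supernatant parent measured by LC/MS/MS. Stability given as % remaining from pre- vs postincubation peak areas.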

Another series deals with Hepatitis B virus. The series can be described thus: Antiviral activity against HBV in HepG2 2.2.15 cells. It counts as functional, organism-based. An outline of the steps: as §1
Another series concerns MT4. Description: Cytotoxicity against MT4 cells. The following applies: Homo sapiens. It counts as functional. In a few lines: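 Exponentially growing MT-4 cells were resuspended at 5 × 10⁵ cells/mL in RPMI 1640 with 20% FBS and 20% IL-2. They were infected with HIV-1 IIIB (100 × TCID₅₀ per well) for 1 h at 37 °C, with mock-infected cells run in parallel. The suspension was diluted 6-fold onto serially diluted compound and incubated for 5 days at 37 °C in 5% CO₂. MTS staining was read at 492 nm.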

Series [7] deals with Cynomolgus monkey. Description: Metabolic stability in cynomolgus monkey intestine S9 fraction. It counts as ADME, Macaca fascicularis. In a few lines:
as §4

The subject of series [8] is HepG2. The series can be described thus: Selectivity index, CC50 for HepG2 2.2.15 cells/EC50 for HBV. It counts as functional. An outline of the steps:
as §1

Consider `COC(=O)[C@H](CC(C)C)NP(=O)(OC[C@H]1C=C[C@@H](n2cnc3c(N)ncnc32)C1)Oc1ccccc1` (stereo not given in full), for which the CC50 in the series on HepG2 [1] was 20 µM; with CEM cells (Homo sapiens), 70 µM; in the series with MT4, above 5 µM. Further, the pEC50 in series [2] was 6.72; in series [3] it was 6.25; in [4], 6.89; in series [5] it was 6.38; in the series on Hepatitis B virus, 8.00. Further, the Stability in the series on Cynomolgus monkey [6] stood at 0%; in the series on Cynomolgus monkey [7], 75%.

Regarding `CCOC(=O)c1ccccc1OP(=O)(N[C@@H](C)C(=O)OC)OC[C@H]1C=C[C@@H](n2cnc3c(N)ncnc32)C1` (stereo not given in full), the CC50 was 12 µM in the series with HepG2 [1], 4.17 µM in the series with CEM cells (Homo sapiens) and below 4 µM in the series on MT4. The pEC50 in series [2] was above 6.59; in series [3] it was 7.24; in [5] it was 7.28; in the series with Hepatitis B virus it was 8.40. For the same compound, the results for the Stability in the series with Cynomolgus monkey [6] and in the series on Cynomolgus monkey [7] were 25% and 80%, respectively.

Turning to `CC(C)OC(=O)[C@H](C)NP(=O)(OC[C@H]1C=C[C@@H](n2cnc3c(N)ncnc32)C1)Oc1ccccc1` (stereo not given in full), the results for the CC50 in the series with HepG2 [1], in the series on CEM cells (Homo sapiens) and with MT4 were above 2 µM, 84 µM and 91.4 µM, respectively. Further, the pEC50 in series [2] was 6.82; in series [3] it was 6.60; in series [4], 6.66; in series [5], 6.52; with Hepatitis B virus, 8.22. Also, the Stability worked out at 8% in the series on Cynomolgus monkey [6] and 90% in the series on Cynomolgus monkey [7].

`C[C@H](NP(=O)(OC[C@H]1C=C[C@@H](n2cnc3c(N)ncnc32)C1)Oc1ccccc1)C(=O)OC(C)(C)C` (stereo not given in full): the CC50 in the series with HepG2 [1] was 170 µM; with CEM cells (Homo sapiens), 130 µM; in the series on MT4, below 25 µM. The pEC50 in series [2] is above 6.59; in [3], 5.44; in series [4], 5.51; in series [5] it was 5.53; in the series with Hepatitis B virus, 6.60. Further, the values for the Stability in the series with Cynomolgus monkey [6] and with Cynomolgus monkey [7] were 1% and 96%, respectively.

As for `COC(=O)[C@H](CCSC)NP(=O)(OC[C@H]1C=C[C@@H](n2cnc3c(N)ncnc32)C1)Oc1ccccc1` (stereo not given in full), the CC50 with HepG2 [1] is 16 µM; in the series with CEM cells (Homo sapiens), 85.8 µM; with MT4, above 5 µM. Moreover, the pEC50 in series [2] was 6.80; in [3] it was 6.00; in series [4], 6.68; in series [5], 6.28; in the series on Hepatitis B virus, 7.52. The Stability in the series with Cynomolgus monkey [6] worked out at 0%; in the series on Cynomolgus monkey [7] it was 66%.

As for `COC(=O)c1ccc(OP(=O)(N[C@@H](C)C(=O)OC)OC[C@H]2C=C[C@@H](n3cnc4c(N)ncnc43)C2)cc1` (stereo not given in full), the CC50 in the series on HepG2 [1] is above 2 µM; with CEM cells (Homo sapiens), 12.9 µM; in the series with MT4, above 4 µM. Besides, the pEC50 in series [2] is 6.92; in [3], 6.89; in series [4] it was 7.25; in series [5], 6.89; in the series with Hepatitis B virus, 8.40. Moreover, the Stability worked out at 7% in the series with Cynomolgus monkey [6] and 48% with Cynomolgus monkey [7].

Take `COC(=O)[C@H](Cc1ccc(O)cc1)NP(=O)(OC[C@H]1C=C[C@@H](n2cnc3c(N)ncnc32)C1)Oc1ccccc1` (stereo not given in full): the CC50 with HepG2 [1] is above 2 µM; with CEM cells (Homo sapiens), 110 µM; in the series with MT4 it was 26.9 µM. Further, the pEC50 in [2] was 6.24; in [3] it was 4.74; in [4], 6.14; in series [5], 5.27; with Hepatitis B virus, 7.30. The Stability with Cynomolgus monkey [6] and in the series on Cynomolgus monkey [7] was 0% throughout.

`COC(=O)[C@H](C)NP(=O)(OC[C@H]1C=C[C@@H](n2cnc3c(N)ncnc32)C1)Oc1ccccc1` (stereo not given in full): the “Ratio CC50/EC50” value in the series with HepG2 [8] amounted to 75000. The CC50 with HepG2 [1] came out at 1280 µM; in the series on CEM cells (Homo sapiens) it was 18.1 µM; with MT4 it was 6.4 µM. In addition, the pEC50 in series [2] is 7.52; in series [3], 7.05; in [4], 7.37; in [5], 6.89; in the series with Hepatitis B virus, 7.77. Also, the Stability in the series with Cynomolgus monkey [6] is on record as 24%; with Cynomolgus monkey [7], 74%.

Regarding `CC[C@H](C)[C@H](NP(=O)(OC[C@H]1C=C[C@@H](n2cnc3c(N)ncnc32)C1)Oc1ccccc1)C(=O)OC` (stereo not given in full), the CC50 in the series on HepG2 [1] was 76 µM; in the series on CEM cells (Homo sapiens), 118 µM; in the series with MT4, above 5 µM. Further, the pEC50 is 6.02 in series [2]; 5.46 in series [3]; 5.95 in series [4]; 5.68 in series [5]; 7.22 in the series with Hepatitis B virus. In addition, the Stability in the series with Cynomolgus monkey [6] turned out to be 0%; with Cynomolgus monkey [7] it was 69%.

`CCOC(=O)c1cccc(OP(=O)(N[C@@H](C)C(=O)OC)OC[C@H]2C=C[C@@H](n3cnc4c(N)ncnc43)C2)c1` (stereo not given in full): the CC50 with HepG2 [1] is above 2 µM; with CEM cells (Homo sapiens), 8.39 µM; in the series on MT4 it was 4.39 µM. Further, the pEC50 is 7.28 in [2]; 7.10 in series [3]; 7.48 in series [4]; 7.19 in [5]; 8.40 with Hepatitis B virus. Besides, the Stability in the series on Cynomolgus monkey [6] is on record as 19%; in the series with Cynomolgus monkey [7], 42%.

On to `C[C@H](NP(=O)(OC[C@H]1C=C[C@@H](n2cnc3c(N)ncnc32)C1)Oc1ccccc1)C(=O)OCC(C)(C)C` (stereo not given in full), for which the values for the CC50 in the series on HepG2 [1], with CEM cells (Homo sapiens) and with MT4 were 13 µM, 19.5 µM and above 10 µM, respectively. The negative-log EC50 (pEC50) in series [2] was 7.37; in series [3], 7.08; in [4], 7.52; in series [5] it was 7.17; with Hepatitis B virus, 8.52. The Stability in the series with Cynomolgus monkey [6] worked out at 0%; in the series on Cynomolgus monkey [7], 57%.

With `COC(=O)[C@H](CCCCN)NP(=O)(OC[C@H]1C=C[C@@H](n2cnc3c(N)ncnc32)C1)Oc1ccccc1.O=C(O)C(F)(F)F` (stereo not given in full), the CC50 with HepG2 [1] is above 100 µM; with CEM cells (Homo sapiens), above 250 µM; in the series on MT4 it was above 25 µM. For the same compound, the pEC50 in series [2] was 4.82; in [3], 3.82; in [4] it was 4.57; in series [5], 4.60; in the series on Hepatitis B virus it was 5.70. For the same compound, the Stability with Cynomolgus monkey [6] was 95%; with Cynomolgus monkey [7] it was 17%.

For the compound `COC(=O)[C@@H](NP(=O)(OC[C@H]1C=C[C@@H](n2cnc3c(N)ncnc32)C1)Oc1ccccc1)C(C)C` (stereo not given in full), the CC50 was 120 µM in the series on HepG2 [1], 167 µM in the series with CEM cells (Homo sapiens) and below 25 µM with MT4. The pEC50 in series [2] was 6.19; in series [3] it was 5.35; in [4], 5.98; in series [5], 6.00; with Hepatitis B virus it was 7.70. The Stability is 2% in the series with Cynomolgus monkey [6] and 91% in the series with Cynomolgus monkey [7].

For `COC(=O)C[C@H](NP(=O)(OC[C@H]1C=C[C@@H](n2cnc3c(N)ncnc32)C1)Oc1ccccc1)C(=O)OC` (stereo not given in full), the values for the CC50 with HepG2 [1], in the series with CEM cells (Homo sapiens) and with MT4 were above 2 µM, above 50 µM and above 16 µM, respectively. The pEC50 in series [2] is 6.49; in [3], 5.46; in series [4], 6.59; in series [5], 5.96; in the series with Hepatitis B virus, 7.30. Further, the Stability in the series with Cynomolgus monkey [6] was 4%; in the series with Cynomolgus monkey [7], 8%.

`COC(=O)CNP(=O)(OC[C@H]1C=C[C@@H](n2cnc3c(N)ncnc32)C1)Oc1ccccc1` (stereo not given in full): the CC50 in the series on HepG2 [1] was above 2 µM; in the series on CEM cells (Homo sapiens), at least 250 µM; in the series with MT4 it was above 100 µM. Besides, the pEC50 in series [2] is 5.36; in series [3] it was 4.70; in [4], 5.24; in series [5] it was 4.87; with Hepatitis B virus, 7.07. The values for the Stability with Cynomolgus monkey [6] and in the series on Cynomolgus monkey [7] were 46% and 85%, respectively.

One may read the CC50 as the concentration that lowers cell viability or growth by half. The pEC50 is the negative decadic logarithm of the EC50, by convention in mol/L.
